The source of these data is ChEMBL document CHEMBL4261559, “Small molecule piperazinyl-benzimidazole antagonists of the gonadotropin-releasing hormone (GnRH) receptor” (Medchemcomm, 2017).

Structures are written as SMILES.

The first data set concerns the target T1, Gonadotropin-releasing hormone receptor (Homo sapiens, UniProt P30968).
T1 sequence (P30968 whole entry): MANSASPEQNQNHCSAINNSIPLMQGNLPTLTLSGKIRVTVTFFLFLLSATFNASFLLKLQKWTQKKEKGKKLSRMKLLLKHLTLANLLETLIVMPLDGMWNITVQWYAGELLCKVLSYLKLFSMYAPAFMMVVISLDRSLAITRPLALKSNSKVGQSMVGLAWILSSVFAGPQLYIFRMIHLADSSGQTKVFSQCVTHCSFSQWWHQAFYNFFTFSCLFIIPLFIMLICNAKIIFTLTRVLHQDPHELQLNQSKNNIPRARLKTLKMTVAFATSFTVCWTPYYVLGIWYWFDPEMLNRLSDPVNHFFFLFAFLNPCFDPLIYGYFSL
The data set is described as follows: Antagonist activity at N-terminal FLAG-tagged human full-length GnRHR expressed in HEK293T cells assessed as inhibition of GnRH-induced calcium mobilization preincubated for 15 mins followed by agonist addition by FLIPR assay. The format is functional, cell-based.
Conditions: not given
`COc1cc(OC)c(NC(=O)c2ccc(Cc3cc4c(cc3C)C(C)(C)CCC4(C)C)o2)c(OC)c1`: the IC50 is 1 µM and the Ki was 19 nM.

Turning to `CC(C)(C)c1ccc(-c2nc3c(N4CCN(Cc5cn([C@@H]6O[C@H](CO)[C@@H](O)[C@H](O)[C@H]6O)nn5)CC4)cccc3[nH]2)cc1`, the IC50 was above 10 µM and the Ki was above 1000 nM.

As to `C#CCN1CCN(c2cccc3[nH]c(-c4ccc(C(C)(C)C)cc4)nc23)CC1`, the IC50 was 20 µM and the Ki came out at 395 nM.

`CC(C)(C)OC(=O)N[C@@H](Cn1cc(CN2CCN(c3cccc4[nH]c(-c5ccc(C(C)(C)C)cc5)nc34)CC2)nn1)C(=O)O`: the IC50 is 10 µM and the Ki worked out at 186 nM.

As to `CC(C)(C)c1ccc(-c2nc3c(N4CCN(Cc5cn(-c6ccc(F)cc6)nn5)CC4)cccc3[nH]2)cc1`, the IC50 is 20 µM and the Ki was 410 nM.

With `CC(C)(C)c1ccc(-c2nc3c(N4CCN(Cc5cn(-c6nc7ccccc7[nH]6)nn5)CC4)cccc3[nH]2)cc1`, the IC50 was 5.01 µM and the Ki worked out at 104 nM.

In the case of `CC(C)(C)c1ccc(-c2nc3c(N4CCN(Cc5cccc6nccnc56)CC4)cccc3[nH]2)cc1`, the IC50 was 0.631 µM and the Ki came out at 12.2 nM.

`CC(=O)N[C@@H]1[C@@H](OC(C)=O)[C@H](OC(C)=O)[C@@H](COC(C)=O)O[C@H]1n1cc(CN2CCN(c3cccc4[nH]c(-c5ccc(C(C)(C)C)cc5)nc34)CC2)nn1`: the IC50 was 7.94 µM and the Ki turned out to be 157 nM.

For the compound `CC(C)(C)c1ccc(-c2nc3c(N4CCN(Cc5cn(CCF)nn5)CC4)cccc3[nH]2)cc1`, the IC50 was 0.794 µM and the Ki is 13.8 nM.

Consider `CC(C)(C)c1ccc(-c2nc3c(N4CCN(CCF)CC4)cccc3[nH]2)cc1`, for which the IC50 is 12.6 µM and the Ki was determined as 254 nM.

Tested on in the next data set: not listed separately
In words: Thermodynamic solubility of compound in simulated gastric fluid at pH 1.2 after 24 hrs by LC-QTOFMS analysis. To be noted: simulated gi fluid, pH 1.2, 24 h. It is filed as physicochemical. The procedure, abridged: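 Solid sample was suspended in 450 uL of buffer to about 2 mg/mL and shaken at 200 RPM for 24 h at ambient temperature (22.6-25.0 °C). The suspension was filtered, and the filtrate was diluted as needed (undiluted up to 10000x). Filtrate was quantified by LC-QTOFMS against a calibration curve prepared from a 10 mM DMSO stock. Two reference standards were run in triplicate in each medium.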
The compound `CC(C)(C)c1ccc(-c2nc3c(N4CCN(Cc5cn(CCF)nn5)CC4)cccc3[nH]2)cc1` registered a Therm_solubility of 2.098 µg/mL.
